Reference: ChEMBL document CHEMBL1144182, “Antimicrobial and cytotoxic arylazoenamines. Part III: antiviral activity of selected classes of arylazoenamines” (Bioorg Med Chem, 2008)
Activity calls are given as the source filed them. The rule behind the calls is not given here.

Columns and labels:
[1] = Cytotoxicity against mock-infected human MT4 cells assessed as reduction in cell viability after 96 hrs by MTT assay; format: cell-based
Method in brief: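 Exponentially growing MT-4 cells seeded at 1 × 10^5 cells/mL in RPMI-1640 with 10% FCS, penicillin and streptomycin, with or without serial compound dilutions. Incubated at 37 °C, 5% CO2; viability read by MTT after 96 h. CC50 is the concentration reducing mock-infected cell viability by 50%.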

[2] = Cytotoxicity against mock-infected MDBK cells assessed as reduction in cell viability after 96 hrs by MTT assay; format: cell-based, Bos taurus; settings: cattle
Method in brief: (§1)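 Cytotoxicity run in parallel with the antiviral assays. MDBK seeded at 6 × 10^5 and BHK at 1 × 10^6 cells/mL in maintenance medium with or without serial compound dilutions. Incubated 48–96 h at 37 °C, 5% CO2, then viability read by MTT. CC50 is the concentration reducing mock-infected cell viability by 50%.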

[3] = test system: Bovine viral diarrhea virus 1; experiment: Antiviral activity against BVDV infected in MDBK cells assessed as protection against virus-induced cytopathogenicity after 4 days by MTT assay; format: functional, organism-based; settings: Bovine viral diarrhea virus isolates and strains, 96 h
Method in brief: (§2)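 MDBK (BVDV) or BHK-21 (YFV) cells were seeded at 3 × 10^4 or 5 × 10^4 cells/well respectively and grown overnight to confluent monolayers at 37 °C in 5% CO2. Monolayers were infected at m.o.i. 0.01 in serum-free medium. After 1 h, MEM Earle's with 1% FCS was added, with or without serial compound dilutions. After 3–4 days at 37 °C, viability was read by MTT. EC50 was taken as 50% protection from virus-induced cytopathogenicity.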

[4] = Cytotoxicity against mock-infected BHK cells assessed as reduction in cell viability after 96 hrs by MTT assay; format: cell-based, Mesocricetus auratus; settings: hamster; method in brief: as §1
[5] = test system: Yellow fever virus; experiment: Antiviral activity against YFV infected in BHK21 cells assessed as protection against virus-induced cytopathogenicity after 4 days by MTT assay; format: functional, organism-based; settings: BHK-21, 96 h; method in brief: as §2
[6] = Cytotoxicity against mock-infected african green monkey Vero76 cells assessed as reduction in cell viability after 96 hrs by MTT assay; format: cell-based, Vero; settings: chlorocebus sabaeus
[7] = test system: Coxsackievirus B2; experiment: Antiviral activity against CVB2 infected in Vero76 cells assessed as reduction in virus plaque formation after 4 days by MTT assay; format: functional, organism-based; settings: Enterovirus B, Vero 76, 96 h
[8] = test system: Respiratory syncytial virus; experiment: Antiviral activity against RSV infected in Vero76 cells assessed as reduction in virus plaque formation after 4 days by MTT assay; format: functional, organism-based; settings: human respiratory syncytial virus, Vero 76, 96 h
[9] = test system: Poliovirus 1; experiment: Antiviral activity against Sb1 virus infected in Vero76 cells assessed as reduction in virus plaque formation after 4 days by MTT assay; format: functional, organism-based; settings: Enterovirus C, Sabin, Vero 76, 96 h
[10] = test system: Human immunodeficiency virus 1; experiment: Antiviral activity against HIV1 infected in MT4 cells assessed as virus-induced cytopathogenicity after 4 days; format: functional, organism-based
[11] = test system: Vaccinia virus; experiment: Antiviral activity against VV infected in Vero76 cells assessed as reduction in virus plaque formation after 4 days by MTT assay; format: functional, organism-based; settings: Orthopoxvirus vaccinia; Vero 76
[12] = test system: Vesicular stomatitis virus; experiment: Antiviral activity against VSV infected in Vero76 cells assessed as reduction in virus plaque formation after 4 days by MTT assay; format: functional, organism-based; settings: Vero 76

Structure (SMILES) | CC50 at 96 h [1] | CC50 at 96 h [2] | EC50 [3] | CC50 at 96 h [4] | EC50 [5] | CC50 at 96 h [6] | EC50 [7] | EC50 [8] | EC50 [9] | Activity [10] | Activity [11] | Activity [12]
C(/N=N/c1ccccc1)=C1/CCCN1Cc1ccccc1 | 22 µM | 74 µM | > 74 µM | 31 µM | > 31 µM | 87 µM | 16 µM | 30 µM | > 87 µM | inactive | inactive | inactive
CN1CCC/C1=C\N=N\c1ccc(Br)c(C(F)(F)F)c1 | 24 µM | > 100 µM | 46 µM | > 100 µM | > 100 µM | ≥ 100 µM | 100 µM | > 100 µM | 60 µM | inactive | inactive | inactive
O=[N+]([O-])c1cccc(/N=N\C2=C3CCCCN3CCC2)c1 | 37 µM | > 100 µM | 100 µM | 87 µM | > 87 µM | 90 µM | 71 µM | > 90 µM | 20 µM | inactive | inactive | inactive
c1ccc2c(/N=N\C3=C4CCCN4CCC3)cccc2c1 | 18 µM | 91 µM | 3.5 µM | 51 µM | > 51 µM | 90 µM | 44 µM | > 90 µM | > 90 µM | inactive | inactive | inactive
CN1C=C(/N=N/c2cccc(Br)c2)CCC1 | > 100 µM | > 100 µM | 19 µM | > 100 µM | – | > 100 µM | 27 µM | 18 µM | > 100 µM | inactive | inactive | inactive
Clc1ccc(/N=N\C2=C3CCCN3CCC2)cc1 | > 100 µM | 30 µM | > 30 µM | 34 µM | > 34 µM | 75 µM | 10 µM | > 75 µM | 20 µM | inactive | inactive | inactive
Clc1cccc(/N=N\C2=C3CCCCN3CCC2)c1 | 16 µM | 20 µM | > 20 µM | 46 µM | > 46 µM | 60 µM | 22 µM | 18 µM | > 60 µM | inactive | inactive | inactive
CN1CCC/C1=C\N=N\c1ccccc1 | > 100 µM | > 100 µM | 10 µM | > 100 µM | > 100 µM | 82 µM | 19 µM | 20 µM | > 82 µM | inactive | inactive | inactive
O=c1cnn([C@@H]2O[C@H](CO)[C@@H](O)[C@H]2O)c(=O)[nH]1 [6-AZAURIDINE] | 2 µM | > 100 µM | > 100 µM | > 100 µM | 26 µM | 20 µM | > 20 µM | 1.2 µM | > 20 µM | – | – | –
C[C@@]1(O)[C@H](O)[C@@H](CO)O[C@H]1n1cnc2c(=O)[nH]c(N)nc21 [2'-B-METHYL-GUANOSINE] | > 100 µM | > 100 µM | 1.7 µM | 90 µM | 1 µM | > 100 µM | 20 µM | > 100 µM | > 100 µM | – | – | –
CN1C=C(/N=N/c2ccc(Cl)c(C(F)(F)F)c2)CCC1 | 62 µM | 28 µM | – | 44 µM | > 44 µM | 90 µM | 34 µM | > 90 µM | > 90 µM | inactive | inactive | inactive
